# From ChEMBL document CHEMBL4270571, “6-Biphenylmethyl-3-hydroxypyrimidine-2,4-diones potently and selectively inhibited HIV reverse transcriptase-associated RNase H” (Eur J Med Chem, 2018)
# Legend:
# [1] = tested on: Human immunodeficiency virus 1; experiment: Antiviral activity against HIV1 infected in human P4R5 cells assessed as reduction in viral infection preincubated with cells for 24 hrs followed by viral infection measured after 48 hrs by fluorescence based MAGI assay; format: functional, organism-based
# How it was run: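 P4R5 indicator cells were seeded at 4 × 10³ per well in DMEM/10% FBS with puromycin. They were pretreated for 24 h with 1% DMSO or a range of compound concentrations, then infected with HIV-1 at an MOI of 1.25 for another 48 h. Cells were lysed and β-galactosidase was read by fluorescence with MUG substrate. EC50 is given as mean ± SD of at least two independent experiments.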
# [2] = molecular target: Human immunodeficiency virus type 1 integrase (Human immunodeficiency virus 1, UniProt Q7ZJM1); experiment: Inhibition of HIV integrase strand transfer activity expressed in Escherichia coli BL21 (DE3) using 5' biotin ATGTGGAAAATCTCTAGCA primer annealed with ACTGCTAGAGATTTTCCACAT 3' Cy5 template preincubated for 10 mins followed by primer/template addition measured after 30 mins by fluorescence assay
# How it was run: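 Purified HIV integrase in 10 mM HEPES pH 7.5, 10% glycerol, 10 mM MnCl₂, 1 mM DTT, with compounds in duplicate at 0.13–100 (final), 10 min at 25 °C. 500 nM biotin/Cy5 oligo duplex added, 30 min at 37 °C, EDTA quench. Products captured on streptavidin beads, washed, NaOH-denatured, formamide-eluted, read at 635/675.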
# Gag-Pol polyprotein = Gag-Pol polyprotein (Human immunodeficiency virus type 1 group M subtype B (isolate HXB2)(HIV-1), UniProt P04585); experiment: Inhibition of recombinant HIV1 reverse transcriptase polymerase expressed in Escherichia coli JM109 assessed as decrease in extension of 18 nucleotide DNA primer annealed to 100 nucleotide DNA template measured after 30 mins; design: species or system Human immunodeficiency virus 1
# How it was run: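 18-nt DNA primer annealed to 100-nt DNA template (40 nM) was extended by 20 nM RT with dNTPs in 50 mM Tris pH 7.8, 50 mM NaCl, 1% DMSO, with increasing compound concentrations. Reactions were started with 6 mM MgCl₂, run 30 min at 37 °C, and stopped with EDTA. dsDNA formed was quantified by fluorescent dye (ex/em 504/531 nm), and dose-response data were fitted to a logistic curve.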
# [3] = Cytotoxicity against human P4R5 cells assessed as reduction in cell viability after 72 hrs by XTT assay; format: cell-based
# How it was run: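 P4R5 cells seeded at 4 × 10³ per well in DMEM/10% FBS with puromycin ([…]). Cells treated with 1% DMSO or varying compound concentrations for 72 h, then viability read by XTT kit. CC50 = concentration giving 50% cell death, mean from at least two independent experiments.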
# [4] = molecular target: Human immunodeficiency virus type 1 reverse transcriptase (Human immunodeficiency virus 1, UniProt Q72547); experiment: Inhibition of recombinant HIV1 reverse transcriptase RNase H expressed in Escherichia coli JM109 using RNA/DNA duplex substrate HTS1 as substrate
# [5] = Selectivity ratio of CC50 for human P4R5 cells to EC50 for HIV1 infected in human P4R5 cells; format: toxicity, cell-based
# How it was run: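 P4R5 indicator cells, 4 × 10³ per well in DMEM/10% FBS with puromycin. […] Cytotoxicity arm: uninfected cells, compound for 72 h, XTT read-out; CC50 is 50% cell death. Each value is mean ± SD of ≥2 independent experiments.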
# Human immunodeficiency virus type 1 integrase, sequence (Q7ZJM1 whole entry): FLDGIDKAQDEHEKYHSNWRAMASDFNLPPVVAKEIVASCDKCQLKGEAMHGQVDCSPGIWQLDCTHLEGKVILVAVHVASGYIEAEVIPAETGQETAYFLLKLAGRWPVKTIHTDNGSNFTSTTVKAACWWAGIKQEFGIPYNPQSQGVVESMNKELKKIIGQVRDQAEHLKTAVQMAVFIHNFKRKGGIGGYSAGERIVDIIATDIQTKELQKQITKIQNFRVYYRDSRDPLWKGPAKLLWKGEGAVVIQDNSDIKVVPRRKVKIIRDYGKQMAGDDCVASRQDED
Structure (SMILES),EC50 [1],IC50 [2],IC50 (Gag-Pol polyprotein),CC50 [3],IC50 [4],Ratio CC50/EC50 [5]
O=c1cc(Cc2ccc(-c3ccc(Cl)cc3Cl)cc2)[nH]c(=O)n1O,13 µM,> 100 µM,> 10 µM,> 100 µM,0.0092 µM,–
CC(C)c1c(Cc2ccccc2)n(Cc2ccccc2)c(=O)n(O)c1=O,–,–,–,–,15 µM,–
O=c1cc(Cc2ccc(Br)cc2)[nH]c(=O)n1O,> 20 µM,> 100 µM,> 10 µM,64 µM,0.011 µM,–
CC(C)c1c(Cc2ccccc2)n(COCc2ccc(F)cc2)c(=O)n(C)c1=O,–,–,–,–,7 µM,–
O=c1cc(Cc2cccc(-c3cccc(C(F)(F)F)c3)c2)[nH]c(=O)n1O,> 20 µM,> 100 µM,> 10 µM,> 100 µM,0.037 µM,–
CC(C)c1c(Cc2ccccc2)n(CCc2ccc(F)cc2)c(=O)n(O)c1=O,–,–,–,–,6.6 µM,–
O=c1cc(Cc2ccc(-c3cccc(Cl)c3)cc2)[nH]c(=O)n1O,> 20 µM,> 100 µM,> 10 µM,> 100 µM,0.016 µM,–
O=c1cc(Cc2ccc(-c3ccc(C(F)(F)F)cc3)cc2)[nH]c(=O)n1O,16 µM,> 100 µM,> 10 µM,> 100 µM,0.047 µM,–
O=c1cc(Cc2cccc(-c3ccc(Cl)cc3)c2)[nH]c(=O)n1O,7.6 µM,> 100 µM,> 10 µM,27 µM,0.012 µM,4 to 6
CCOCn1c(Cc2ccc(-c3ccc(C(F)(F)F)cc3)cc2)cc(=O)n(O)c1=O,–,–,–,–,2.1 µM,–
CC(C)c1c(Cc2ccc(F)cc2)n(COCc2ccc(F)cc2)c(=O)n(O)c1=O,–,–,–,–,6.2 µM,–
CC(C)c1c(Cc2ccccc2)n(COCCc2ccc(F)cc2)c(=O)n(O)c1=O,–,–,–,–,2.8 µM,–
CC(C)c1c(Cc2ccc(F)cc2)n(Cc2ccc(F)cc2)c(=O)n(O)c1=O,–,–,–,–,13 µM,–
O=c1cc(Cc2ccc(-c3ccc(C(F)(F)F)cc3C(F)(F)F)cc2)[nH]c(=O)n1O,> 20 µM,> 100 µM,> 10 µM,> 100 µM,0.085 µM,–
O=c1cc(Cc2cccc(-c3ccccc3)c2)[nH]c(=O)n1O,9.6 µM,> 100 µM,> 10 µM,16 µM,0.016 µM,–
CC(C)c1c(Cc2ccccc2)n(COCc2ccc(F)cc2)c(=O)n(O)c1=O,–,–,–,–,2.1 µM,–
Cc1cc(-c2cccc(Cc3cc(=O)n(O)c(=O)[nH]3)c2)ccc1F,12 µM,> 100 µM,> 10 µM,37 µM,0.0088 µM,–
CC(C)c1c(Cc2ccccc2)n(COCc2ccc(F)cc2F)c(=O)n(O)c1=O,–,–,–,–,1.8 µM,–
O=c1cc(Cc2ccc(-c3cc(Cl)cc(C(F)(F)F)c3)cc2)[nH]c(=O)n1O,> 20 µM,> 100 µM,> 10 µM,> 100 µM,0.015 µM,–
COn1c(=O)c(C(C)C)c(Cc2ccccc2)n(COCc2ccc(F)cc2)c1=O,–,–,–,–,11 µM,–
CC(C)c1c(Cc2ccccc2)n(COCc2cccc(Cl)c2F)c(=O)n(O)c1=O,–,–,–,–,0.9 µM,–
O=c1cc(Cc2ccc(-c3cccc(C(F)(F)F)c3)cc2)[nH]c(=O)n1O,> 20 µM,> 100 µM,> 10 µM,> 100 µM,0.025 µM,–
CCOCn1c(Cc2ccccc2)c(C(C)C)c(=O)n(O)c1=O,–,–,–,–,6.8 µM,–

Structure (SMILES),EC50 [1],IC50 [2],IC50 (Gag-Pol polyprotein),CC50 [3],IC50 [4],Ratio CC50/EC50 [5]
O=c1cc(Cc2cccc(-c3cc(Cl)cc(C(F)(F)F)c3)c2)[nH]c(=O)n1O,20 µM,> 100 µM,> 10 µM,> 100 µM,0.038 µM,–
CCc1c(-c2ccc(F)cc2)n(COCc2ccc(F)cc2)c(=O)n(O)c1=O,–,–,–,–,17 µM,–
CCOCn1c(Cc2ccc(-c3ccc(C#N)cc3)cc2)c(C)c(=O)n(O)c1=O,–,–,–,–,5.2 µM,–
COc1ccc(-c2cccc(Cc3cc(=O)n(O)c(=O)[nH]3)c2)cc1F,12 µM,> 100 µM,> 10 µM,20 µM,0.0077 µM,–
Cc1cc(-c2ccc(Cc3cc(=O)n(O)c(=O)[nH]3)cc2)ccc1F,> 20 µM,> 100 µM,> 10 µM,> 100 µM,0.011 µM,–
O=c1cc(Cc2ccc(-c3ccccc3)cc2)[nH]c(=O)n1O,10 µM,> 100 µM,> 10 µM,11 µM,0.016 µM,–
CCOCn1c(Cc2ccc(-c3ccccc3)cc2)c(C)c(=O)n(O)c1=O,–,–,–,–,6.2 µM,–
O=c1cc(Cc2ccc(-c3ccc(Cl)c(F)c3)cc2)[nH]c(=O)n1O,15 µM,> 100 µM,> 10 µM,59 µM,0.0094 µM,–
O=c1cc(Cc2cccc(-c3cccc(F)c3)c2)[nH]c(=O)n1O,9.9 µM,> 100 µM,> 10 µM,14 µM,0.018 µM,–
CC(C)c1c(Cc2ccccc2)n(CCCCc2ccc(F)cc2)c(=O)n(O)c1=O,–,–,–,–,0.9 µM,–
CC(C)c1c(Cc2ccccc2)n(COCCCCc2ccc(F)cc2)c(=O)n(O)c1=O,–,–,–,–,1.8 µM,–
O=c1cc(Nc2ccc(-c3ccccc3)cc2)[nH]c(=O)n1O,–,–,2 µM,–,–,–
CCOCn1c(Cc2ccc(F)cc2)c(C(C)C)c(=O)n(O)c1=O,–,–,–,–,> 25 µM,–
O=c1cc(Cc2cccc(Br)c2)[nH]c(=O)n1O,> 20 µM,> 100 µM,> 10 µM,63 µM,0.013 µM,–
CCc1c(Cc2ccccc2)c(=O)n(O)c(=O)n1COCc1ccc(F)cc1,–,–,–,–,15 µM,–
O=c1cc(Cc2ccc(-c3cccc(F)c3)cc2)[nH]c(=O)n1O,12 µM,> 100 µM,> 10 µM,24 µM,0.028 µM,–
CCOCn1c(Cc2ccc(-c3cc(OC)cc(OC)c3)cc2)c(C)c(=O)n(O)c1=O,–,–,–,–,6.7 µM,–
CCOCn1c(Cc2ccc(-c3ccc(Cl)c(F)c3)cc2)cc(=O)n(O)c1=O,–,–,–,–,0.43 µM,–
CCOCn1c(Cc2ccc(-c3ccccc3)cc2)cc(=O)n(O)c1=O,> 20 µM,–,–,> 100 µM,> 5 µM,–
O=c1cc(Cc2ccc(-c3ccc(F)cc3F)cc2)[nH]c(=O)n1O,5.6 µM,> 100 µM,> 10 µM,11 µM,0.015 µM,–
CC(C)c1c(Cc2ccccc2)n(COCc2ccccc2)c(=O)n(O)c1=O,–,–,–,–,2.5 µM,–
CC(C)c1c(Cc2ccccc2)n(CCCc2ccc(F)cc2)c(=O)n(O)c1=O,–,–,–,–,3.8 µM,–
CC(C)c1c(Cc2ccc(F)cc2)n(Cc2ccccc2)c(=O)n(O)c1=O,–,–,–,–,10 µM,–
